MBD2 DNA inh: inhibitors of MBD2 binding to methylated DNA, primary screen, biochemical, TR-FRET, DNA-binding domain, human; actives 0.31% (n = 370,000); AID 686964, 2013; MBD2 binding to methylated oligonucleotide; inhibition, % at 4.4 µM; Methyl-CpG-binding domain protein 2 (Homo sapiens), Q9UBB5; in the data active = inhibition above about 13%
Target sequence (Q9UBB5 whole entry, looked up, the tested form may be a part): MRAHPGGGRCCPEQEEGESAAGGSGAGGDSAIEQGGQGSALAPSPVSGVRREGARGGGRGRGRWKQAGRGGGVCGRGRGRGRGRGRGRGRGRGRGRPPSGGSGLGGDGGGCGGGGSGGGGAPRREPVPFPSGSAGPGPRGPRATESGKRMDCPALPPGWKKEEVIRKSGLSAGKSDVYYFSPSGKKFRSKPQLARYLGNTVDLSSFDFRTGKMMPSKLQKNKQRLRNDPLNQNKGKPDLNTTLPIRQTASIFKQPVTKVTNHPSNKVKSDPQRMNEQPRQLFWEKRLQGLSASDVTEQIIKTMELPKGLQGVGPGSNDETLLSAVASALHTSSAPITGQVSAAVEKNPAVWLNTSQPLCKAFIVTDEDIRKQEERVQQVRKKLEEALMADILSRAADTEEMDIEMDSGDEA
LEDGF integ inh: blockers of LEDGF/p75-dependent integrase strand transfer – biochemical, TR-FRET, high throughput, primary screen | actives 0.64% (n = 370,000) | HIV-1 integrase (with human LEDGF/p75) | inhibition, % at 3.7 µM | TR-FRET IN-LEDGF/p75 DNA integration, Eu/Cy5;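 active = inhibition above the screen-wide mean plus 3 SD, cut at about 13% in these data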;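 note: signal is the Cy5 over europium emission ratio at 671 and 618 nm; 0% = plate median of compound wells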
CASP6 VEID inh: human caspase-6 inhibitors, primary screen, biochemical, VEID-R110 fluorescence, single point, set 2; purified caspase-6, Z-VEID-R110 cleavage fluorescence; inhibition, % at 12.5 µM; P55212; actives 0.53% (n = 350,000);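 active = mean inhibition across replicates at least about 35%, with every replicate also reaching that limit, limit read from the data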;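 note: 0% = median of neutral control wells and 100% = no fluorescence left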
TDP2 inh: human TDP2 enzyme inhibitors, primary screen, biochemical, epi absorbance, recombinant enzyme | Tyrosyl-DNA phosphodiesterase 2 (Homo sapiens), O95551 | T5PNP hydrolysis, p-nitrophenol absorbance 415 nm | inhibition, % at 12.8 µM | actives 0.34% (n = 370,000);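 active = inhibition above the mean of all tested compounds plus 3 SD, set per campaign, cut at about 25% in these data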;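 note: 0% = DMSO with enzyme and 100% = buffer with substrate but no TDP2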
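test system = human TDP2 enzyme | input = TDP2 enzyme at 120 nM final | medium = 50 mM Tris-HCl pH 7.5 with Mg2+, KCl, DTT, BSA | also added = T5PNP substrate, 5 mM | times = 2 h at 37 °C | technique = epi absorbance | benchmarks = high control without enzyme, low control DMSO plus TDP2 | replication = each compound tested once, singlicate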
NSD2 HMT inh: NSD2 histone methyltransferase inhibitors, primary screen, biochemical, AlphaScreen, single concentration, set 2; inhibition, % at 12.5 µM; NSD2 peptide methylation, 120 min; AID 743445, 2014; actives 0.54% (n = 310,000); in the data active = inhibition above about 50%
UHRF1 MBD2 ctr: UHRF1 methylated DNA binding inhibitors, primary screen, counter-screen for MBD2 inhibitor project, biochemical, TR-FRET, human UHRF1, single concentration; inhibition, % at 4.4 µM; UHRF1 binding to methylated oligo; AID 687016, 2013; actives 0.75% (n = 370,000); E3 ubiquitin-protein ligase UHRF1 (Homo sapiens), Q96T88;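 note: UHRF1 SRA domain binding a hemimethylated CpG hairpin DNA probe; 0% = median of test compound wells and 100% = reference inhibitor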
UHRF1 ctr MBD2: UHRF1 methylated DNA binding inhibitors, counter-screen for MBD2 inhibitor project, biochemical, TR-FRET, human UHRF1 | shares compounds with MBD2 DNA inh | UHRF1 binding to methylated oligonucleotide | inhibition, % at 4.4 µM | actives 25% (n = 1,000) | AID 720530, 2013;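 note: UHRF1 SRA domain binding a labeled hemimethylated CpG hairpin DNA; 0% = vehicle only and 100% = reference inhibitor with vehicle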
MBD2 DBD conf: inhibitors of MBD2 binding to methylated DNA, confirmation, biochemical, TR-FRET, DNA-binding domain, human | actives 26% (n = 1,000) | inhibition, % at 4.4 µM | AID 720531, 2013 | shares compounds with MBD2 DNA inh | TR-FRET MBD2-DBD binding to methylated oligonucleotide; in the data active = inhibition above about 14%
Numbers without * were called inactive; nt = no result given. Only some compounds are listed: those with a hit (about 1.8% of all), similar ones and a draw of the others. Cut-off read from the data, not from the text of the source, unless noted: active = inhibition above about 21%; inactive = the rest.

SMILES	MBD2 DNA inh	LEDGF integ inh	CASP6 VEID inh	TDP2 inh	NSD2 HMT inh	UHRF1 MBD2 ctr	UHRF1 ctr MBD2	MBD2 DBD conf
CC(C)C[C@H]1CN(CCCC[C@H]2CNC(=O)C(=O)N2CCc2ccc(O)cc2)C(=O)C(=O)N1Cc1ccccc1	13*	10	0	2	nt	25*	7	3
COc1ccc2c3c([nH]c2c1)[C@@H](CO)N(C(=O)C1CCC1)CC31CN(Cc2cccc(F)c2)C1	nt	nt	4	nt	nt	nt	nt	nt
CC1(C(=O)Nc2ccc3c(c2)OCO3)CCN1C(=O)CCC1CCCC1 (stereo not drawn)	20*	4	-1	2	0	0	2	2
COc1cc(/C=C2/C(=N)N3C(SC)=NSC3=NC2=O)ccc1OC(=O)c1ccco1	-1	2	12	4	11	-4	nt	nt
CCCNC(=O)C[C@H]1CC[C@H]2[C@@H](COC[C@H](O)CN2C(=O)c2cccnc2)O1	nt	nt	-1	nt	nt	nt	nt	nt
O=C(O)CCc1ccc(-c2ccccc2)n1CC(=O)O	5	6	nt	-2	1	7	nt	nt
O=C1CCC(=O)N1c1ccc(-c2nc3sc4c(c3c(=O)o2)CCC4)cc1	6	-1	-3	0	1	1	nt	nt
O=c1[nH]c(C2CCN(S(=O)(=O)c3ccc4c(c3)OCCO4)CC2)nc2c1nnn2Cc1cccc(F)c1	4	-1	3	-1	-3	1	nt	nt
CCCc1cc(=O)[nH]c2nnc(SCC(=O)Nc3cccc(NC(C)=O)c3)n12	16*	-1	1	-2	-2	1	5	6
O=C(O)c1ccc2c(c1)C(=O)/C(=C\c1ccco1)C2=O	28*	79*	41*	2	49	88*	38*	0
CC(C)(C)C1CCc2onc(C(=O)NCc3ccc(F)cc3)c2C1 (stereo not drawn)	17*	1	nt	-12	17	17	2	2
O=C(CSc1nc2ccsc2c(=O)n1CC1CCC(C(=O)O)CC1)c1ccc(Cl)cc1 (stereo not drawn)	19*	-1	43*	-7	0	14	16	10
C[C@@H]1CN([C@H](C)CO)C(=O)Cc2cc(NC(=O)C3CCCCC3)ccc2O[C@H]1CN(C)Cc1ccc2c(c1)OCO2	nt	nt	4	nt	nt	nt	nt	nt
Cc1cccc(C(=O)NCC(c2ccco2)N2CCc3ccccc32)c1 (stereo not drawn)	1	-1	11	13	3	-1	nt	nt
C[C@@H]1CCCCO[C@H](CN(C)Cc2ccncc2)[C@@H](C)CN([C@H](C)CO)C(=O)c2cc(NC(=O)Nc3ccc(C(F)(F)F)cc3)ccc2O1	nt	nt	0	nt	nt	nt	nt	nt
N#Cc1ccc(CSc2nnc(NC(=O)C3CCCO3)s2)cc1 (stereo not drawn)	17*	3	nt	3	-2	24*	7	2
C[C@H]1CN([C@@H](C)CO)C(=O)Cc2cc(NC(=O)C3CC3)ccc2O[C@@H]1CN(C)C(=O)Nc1ccccc1	nt	nt	-2	nt	nt	nt	nt	nt
O=C(N/N=C/c1ccncc1)c1cccs1	nt	nt	nt	nt	-1	nt	nt	nt
CO[C@@H]1CN(C)C(=O)c2cc(NS(=O)(=O)CC(F)(F)F)ccc2OC[C@H](C)N(C(=O)c2ccc3c(c2)OCO3)C[C@@H]1C	nt	nt	0	nt	nt	nt	nt	nt
O=C1CC(Nc2ccc3ccccc3c2)C(=O)N1Cc1ccccc1 (stereo not drawn)	-10	4	nt	-7	10	2	nt	nt
CS(=O)(=O)Nc1cccc(NC(=O)c2ccc(-n3ccnc3)c3ccoc23)c1	14*	9	3	-4	23	18	13	13
CCCNC(=O)N1C[C@@H](C)[C@H](OC)CN(C)C(=O)c2ccc(NC(=O)CCC)cc2OC[C@@H]1C	nt	nt	0	nt	nt	nt	nt	nt
CCCn1c(N)c(N2CCCCC2)c(=O)n(CC(=O)Nc2ccc(OC(F)(F)F)cc2)c1=O	18*	11	nt	22	-1	24*	15	2
CO[C@H]1CN(C)C(=O)c2cc(NC(=O)C3CCCC3)ccc2OC[C@@H](C)N(C)C[C@@H]1C	nt	nt	0	nt	nt	nt	nt	nt
CC(=O)Nc1nc(-c2ccccc2)ns1	13*	0	nt	-10	0	2	-1	6
SMILES	MBD2 DNA inh	LEDGF integ inh	CASP6 VEID inh	TDP2 inh	NSD2 HMT inh	UHRF1 MBD2 ctr	UHRF1 ctr MBD2	MBD2 DBD conf
CCCCC(=O)Nc1ccc(N2CCN(c3ccc(F)cc3)CC2)cc1	34*	6	4	1	-6	4	3	2
CCn1nc(C(=O)Nc2nc(-c3ccccn3)cs2)c2ccccc2c1=O	27*	-5	2	3	2	-3	-3	4
CC(C)c1cn(CC[C@@H]2CC[C@@H](NC(=O)C3CC3)[C@@H](CO)O2)nn1	nt	nt	24	nt	nt	nt	nt	nt
O=C(O)c1cccc(Sc2cc(Cl)ccc2C(=O)O)c1	13*	2	-1	6	nt	20	6	9
C[C@H](NC(=O)c1cc2c(cn1)[nH]c1ccccc12)C(=O)O	42*	-3	4	1	0	1	3	3
CC(C)CNc1ccc2c(c1)OC[C@H](C)NS2(=O)=O	13*	3	-1	-8	nt	21*	11	4
C=CCn1c(=O)c2c(nc3n2CCCN3Cc2ccccc2)n(C)c1=O	15*	6	-3	14	5	25*	5	2
O=C(NC(=S)Nc1nc(-c2ccc(Br)cc2)cs1)c1cccnc1	16*	2	nt	3	-1	-3	6	1
COc1cc(CNc2ccc(N3CCOCC3)cc2)cc(Br)c1OC	-2	13	nt	-8	14	7	nt	nt
Cc1ccc(-n2nc(C)cc2NC(=O)CC#N)cc1	-1	5	1	-9	3	2	nt	nt
O=C1COc2ccc(C(=O)COC(=O)/C=C/c3ccc(Br)o3)cc2N1	19*	24*	29	-1	0	46*	44*	32*

Source: PubChem
